# Source: ChEMBL document CHEMBL1125205, “Phosphorus-containing inhibitors of HMG-CoA reductase. 2. Synthesis and biological activities of a series of substituted pyridines containing a hydroxyphosphinyl moiety” (J Med Chem, 1991)
# Columns and labels:
# [1] = organism: Homo sapiens; assay: The compound was tested for inhibition of Cholesterol synthesis from [14C]- Acetate in human skin fibroblasts; format: functional; conditions: read-out: I 50
# Method in brief: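 Human skin fibroblasts (passage 7-27) were plated at 5 × 10^5 cells/well and cultured 18 h. Sterol synthesis was induced by 24 h in serum-free MEM with 1.0% fatty acid-free BSA. Cells were preincubated with compound for 30 min (DMSO ≤1.0%), then given sodium [1-14C]acetate at 2.0 µCi/mL for 4 h. Label in the extracted cholesterol peak was compared with controls. I50 from composite curves of ≥2 experiments.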
# [2] = organism: Rattus norvegicus; assay: The compound was tested for inhibition of Cholesterol synthesis from [14C]- Acetate in hepatocytes of rats.; format: functional; conditions: Hepatocyte, read-out: I 50
# Method in brief: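 Rat hepatocytes were freshly isolated by collagenase perfusion, 70-90% viable. Cells were suspended at 5 × 10^6 per 2.0 mL in Tris pH 7.4 incubation medium with cofactors; DMSO was ≤1.0% final. Incubation was with [14C]acetate (2 µCi/mL) for 2.0 h at 37 °C. Lipids were extracted by Bligh-Dyer and the percent of label in the cholesterol peak was compared with controls. I50 from composite curves of two or more studies.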
# [3] = test system: Rattus norvegicus; assay: The compound was tested in vivo for inhibition of Cholesterol Biosynthesis from [14C]- acetate in rat after peroral administration.; format: functional; conditions: po
# [4] = It is the ratio of I50 fibroblasts to that of I50 hepatocytes.; format: functional, Hepatocyte
# Method in brief: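 Selectivity is the ratio of I50 in human skin fibroblasts to I50 in freshly isolated rat hepatocytes. Each I50 came from [14C]acetate incorporation into cholesterol, measured as percent inhibition versus controls from composite dose-response data.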
# [5] = molecular target: T1, 3-hydroxy-3-methylglutaryl-coenzyme A reductase (Rattus norvegicus, UniProt P51639); assay: In vitro for inhibition of rat HMG-CoA reductase.; conditions: read-out: I50
# T1 sequence (P51639 whole entry): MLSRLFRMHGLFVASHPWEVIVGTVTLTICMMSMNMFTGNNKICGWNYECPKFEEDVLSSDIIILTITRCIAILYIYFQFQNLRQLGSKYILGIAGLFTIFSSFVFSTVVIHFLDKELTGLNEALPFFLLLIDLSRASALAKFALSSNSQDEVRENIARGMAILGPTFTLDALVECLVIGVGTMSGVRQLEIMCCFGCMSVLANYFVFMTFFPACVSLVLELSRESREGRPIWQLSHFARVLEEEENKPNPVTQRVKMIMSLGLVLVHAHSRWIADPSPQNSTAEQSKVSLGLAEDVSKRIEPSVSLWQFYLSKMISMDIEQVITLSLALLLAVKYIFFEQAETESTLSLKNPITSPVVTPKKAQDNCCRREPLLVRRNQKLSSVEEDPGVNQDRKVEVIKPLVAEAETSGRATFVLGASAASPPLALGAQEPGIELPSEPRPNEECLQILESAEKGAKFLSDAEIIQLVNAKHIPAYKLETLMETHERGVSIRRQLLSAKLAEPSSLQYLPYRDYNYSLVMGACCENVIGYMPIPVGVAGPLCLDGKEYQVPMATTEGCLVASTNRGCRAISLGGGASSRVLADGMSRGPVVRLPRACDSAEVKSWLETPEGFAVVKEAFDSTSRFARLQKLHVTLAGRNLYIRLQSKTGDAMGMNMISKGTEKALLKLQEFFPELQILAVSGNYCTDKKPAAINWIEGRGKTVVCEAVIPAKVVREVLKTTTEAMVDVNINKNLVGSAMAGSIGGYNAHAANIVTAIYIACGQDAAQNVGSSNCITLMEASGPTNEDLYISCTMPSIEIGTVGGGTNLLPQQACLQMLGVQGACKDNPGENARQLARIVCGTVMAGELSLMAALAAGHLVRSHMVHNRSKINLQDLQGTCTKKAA
# Method in brief: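 Enzyme source: hepatic microsomes from cholestyramine-fed Sprague-Dawley rats. Final assay conditions: 0.04 M potassium phosphate pH 7.2, KCl, sucrose, EDTA, 10 mM DTT, 1% DMSO, 50-200 µg microsomal protein. Microsomes were preincubated with 2.7 mM NADPH for 15 min at 37 °C, then with compound for 15 min. 100 µM 14C-[D,L]-HMG-CoA was then added for 20 min at 37 °C. Read-out: 14C-mevalonate, corrected by 3H-mevalonate recovery. I50 taken from composite dose-response regressions, 2-5 experiments.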
# [6] = test system: Rattus norvegicus; assay: The compound was tested in vivo for inhibition of Cholesterol Biosynthesis from [14C]- acetate in rat after intravenous administration.; format: functional
# Method in brief: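 Male Sprague-Dawley rats (200-300 g) were kept on a reverse light cycle. Salt forms were given iv into the tail vein in saline, 5 min before ip sodium [1-14C]acetate (25 µCi/100 g), dosed 2 h before mid-dark. Blood was taken 2 h after mid-dark. Read-out: 14C nonsaponifiable plasma lipid per mL versus controls, 4-5 rats/group. ED50 from log dose regressions, mean of ≥2 experiments.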
IC50 [5] [nM],Structure (SMILES),IC50 [1] [nM],IC50 [2] [nM],ED50 [3] [mg/kg],Selectivity [4],ED50 [6] [mg/kg]
1.2,Cc1c(-c2ccccc2)nc(C(C)C)c(/C=C/P(=O)([O-])C[C@H](O)CC(=O)[O-])c1-c1ccc(F)cc1.[Na+].[Na+],2000,260,0.46,7.7,0.1
6.1,CC(C)c1nc(C(C)(C)C)cc(-c2ccc(F)cc2)c1C#CP(=O)([O-])C[C@H](O)CC(=O)[O-].[Na+].[Na+],2400,556,3.5,4.3,0.7
4.5,Cc1c(-c2ccccc2)nc(C(C)C)c(C#CP(=O)([O-])C[C@H](O)CC(=O)[O-])c1-c1ccc(F)cc1.[Li+].[Li+],11300,81,3.1,140,0.13
0.55,CCc1c(-c2ccccc2)nc(C(C)C)c(/C=C/P(=O)([O-])C[C@H](O)CC(=O)[O-])c1-c1ccc(F)cc1.[Na+].[Na+],4700,241,> 10,19.5,0.2
62,CC(C)c1nc(-c2ccccc2)cc(-c2ccc(F)cc2)c1C#CP(=O)([O-])C[C@H](O)CC(=O)[O-].[Li+].[Li+],9300,197,3.9,47,0.47
1.9,CC(C)c1nc(-c2ccccc2)cc(-c2ccc(F)cc2)c1/C=C/P(=O)([O-])C[C@H](O)CC(=O)[O-].[Li+].[Li+],2000,77,21.4,26,0.22
